Measured values as given in ChEMBL document CHEMBL5661979, “Pharmacological inhibition of BMK1 suppresses tumor growth through promyelocytic leukemia protein” (Cancer Cell, 2010).

Key:
[1] = molecular target: DNA-dependent protein kinase catalytic subunit (Homo sapiens, UniProt P78527); assay: Inhibition of PRKDC in human HeLa cells lysate pre incubated for 15 mins followed by ATP acyl phosphate probe addition and measured after 10 mins by LC-MS/MS analysis; type: subcellular
[2] = molecular target: Ribosomal protein S6 kinase alpha-5 (Homo sapiens, UniProt O75582); assay: Inhibition of MSK1 domain 1 K1 site in human HeLa cells lysate pre incubated for 15 mins followed by ADP acyl phosphate probe addition and measured after 10 mins by LC-MS/MS analysis; type: subcellular
[3] = molecular target: T1, Serine/threonine-protein kinase 3 (Homo sapiens) (UniProt Q13188); assay: Inhibition of MST2 in human HeLa cells lysate at 2 uM pre incubated for 15 mins followed by ADP acyl phosphate probe addition and measured after 10 mins by LC-MS/MS analysis relative to control; type: subcellular; conditions: time 25.0 min
T1 sequence (whole entry): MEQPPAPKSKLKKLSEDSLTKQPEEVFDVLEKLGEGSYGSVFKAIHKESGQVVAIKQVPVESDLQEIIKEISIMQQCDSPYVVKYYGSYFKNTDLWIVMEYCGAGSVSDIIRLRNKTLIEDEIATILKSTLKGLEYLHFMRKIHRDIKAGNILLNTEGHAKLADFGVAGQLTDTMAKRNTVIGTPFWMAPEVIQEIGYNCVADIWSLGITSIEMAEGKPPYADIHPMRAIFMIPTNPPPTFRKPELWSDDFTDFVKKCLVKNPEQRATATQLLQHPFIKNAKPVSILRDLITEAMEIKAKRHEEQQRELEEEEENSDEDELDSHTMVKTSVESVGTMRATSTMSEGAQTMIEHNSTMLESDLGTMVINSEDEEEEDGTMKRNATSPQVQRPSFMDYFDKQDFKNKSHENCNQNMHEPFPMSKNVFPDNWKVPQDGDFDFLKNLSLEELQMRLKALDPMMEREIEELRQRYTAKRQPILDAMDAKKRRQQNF

[4] = MRT in Sprague-Dawley rat at 2 mg/kg, po measured up to 8 hrs by LC-MS/MS analysis; type: ADME, organism-based; conditions: in vivo
[5] = molecular target: T2, Serine/threonine-protein kinase tousled-like 1 (Homo sapiens) (UniProt Q9UKI8); assay: Inhibition of TLK1 in human HeLa cells lysate at 10 uM pre incubated for 15 mins followed by ADP acyl phosphate probe addition and measured after 10 mins by LC-MS/MS analysis relative to control; type: subcellular; conditions: time 25.0 min
T2 sequence (whole entry): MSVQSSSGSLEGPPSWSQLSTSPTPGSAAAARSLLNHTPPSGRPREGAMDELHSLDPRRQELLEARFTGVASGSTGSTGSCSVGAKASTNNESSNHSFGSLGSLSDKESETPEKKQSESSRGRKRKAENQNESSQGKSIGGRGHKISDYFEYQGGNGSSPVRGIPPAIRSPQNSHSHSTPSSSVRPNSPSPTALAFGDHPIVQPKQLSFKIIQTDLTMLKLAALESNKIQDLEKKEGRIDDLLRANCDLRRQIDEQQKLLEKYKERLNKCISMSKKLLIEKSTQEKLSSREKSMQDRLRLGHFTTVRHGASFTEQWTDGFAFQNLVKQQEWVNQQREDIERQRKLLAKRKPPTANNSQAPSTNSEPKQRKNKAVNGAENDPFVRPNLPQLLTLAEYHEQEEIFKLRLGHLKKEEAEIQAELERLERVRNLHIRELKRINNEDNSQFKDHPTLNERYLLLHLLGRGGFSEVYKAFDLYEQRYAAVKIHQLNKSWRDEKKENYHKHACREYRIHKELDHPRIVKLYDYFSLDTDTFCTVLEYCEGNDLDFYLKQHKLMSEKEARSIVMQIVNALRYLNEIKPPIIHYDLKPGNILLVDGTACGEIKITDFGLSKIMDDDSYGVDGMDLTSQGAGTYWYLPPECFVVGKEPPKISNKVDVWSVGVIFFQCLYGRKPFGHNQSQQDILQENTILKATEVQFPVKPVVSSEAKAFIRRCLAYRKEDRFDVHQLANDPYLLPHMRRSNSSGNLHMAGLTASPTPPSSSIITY

[6] = molecular target: Tyrosine-protein kinase Fer (Homo sapiens, UniProt P16591); assay: Inhibition of FER in human HeLa cells lysate at 50 uM pre incubated for 15 mins followed by ATP acyl phosphate probe addition and measured after 10 mins by LC-MS/MS analysis relative to control; type: subcellular; conditions: time 25.0 min
[7] = molecular target: 5'-AMP-activated protein kinase catalytic subunit alpha-1 (Homo sapiens, UniProt Q13131); assay: Inhibition of AMPKalpha1 in human HeLa cells lysate pre incubated for 15 mins followed by ADP acyl phosphate probe addition and measured after 10 mins by LC-MS/MS analysis; type: subcellular
Outline: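 HeLa cell lysates (5 mg/mL total protein) were preincubated with inhibitor at 0, 0.8, 2, 10 or 50 μM for 15 min. ATP or ADP acylphosphate probe was then added (5 μM final) for 10 min, and reactions were stopped with urea. Up to four fragment ions per kinase probe-peptide were quantified by targeted MS. % inhibition was taken relative to untreated lysate. Run in duplicate.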

[8] = molecular target: Calcium/calmodulin-dependent protein kinase type II subunit gamma (Homo sapiens, UniProt Q13555); assay: Inhibition of CAMK2g in human HeLa cells lysate at 50 uM pre incubated for 15 mins followed by ADP acyl phosphate probe addition and measured after 10 mins by LC-MS/MS analysis relative to control; type: subcellular; conditions: time 25.0 min
Outline: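 KiNativ-type profiling in HeLa lysate (5 mg/mL total protein). Lysate preincubated 15 min with inhibitor at 50, 10, 2, 0.8 or 0 μM, then ATP or ADP acylphosphate probe added (5 μM final) for 10 min. Reaction stopped with urea and analysed by targeted MS, using up to four fragment ions per kinase peptide-probe conjugate. % inhibition calculated against untreated lysate. Duplicate reactions.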

[9] = molecular target: T3, Mixed lineage kinase domain-like protein (Homo sapiens) (UniProt Q8NB16); assay: Inhibition of MLKL in human HeLa cells lysate at 50 uM pre incubated for 15 mins followed by ADP acyl phosphate probe addition and measured after 10 mins by LC-MS/MS analysis relative to control; type: subcellular; conditions: time 25.0 min
T3 sequence (whole entry): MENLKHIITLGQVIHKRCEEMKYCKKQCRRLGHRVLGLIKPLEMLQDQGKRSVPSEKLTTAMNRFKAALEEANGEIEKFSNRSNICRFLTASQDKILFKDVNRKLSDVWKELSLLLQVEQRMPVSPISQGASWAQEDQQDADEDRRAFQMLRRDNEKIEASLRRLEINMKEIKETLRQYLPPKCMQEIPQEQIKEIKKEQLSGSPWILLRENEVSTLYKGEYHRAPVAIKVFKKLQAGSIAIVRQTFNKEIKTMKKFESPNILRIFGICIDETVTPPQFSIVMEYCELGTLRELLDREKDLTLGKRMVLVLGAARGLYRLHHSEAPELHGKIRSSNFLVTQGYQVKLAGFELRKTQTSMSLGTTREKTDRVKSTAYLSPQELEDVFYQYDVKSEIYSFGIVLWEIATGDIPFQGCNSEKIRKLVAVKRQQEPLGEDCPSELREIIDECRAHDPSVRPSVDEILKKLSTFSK

Chain of 5'-AMP-activated protein kinase catalytic subunit alpha-1 (Q13131 whole entry, the tested form may be a part): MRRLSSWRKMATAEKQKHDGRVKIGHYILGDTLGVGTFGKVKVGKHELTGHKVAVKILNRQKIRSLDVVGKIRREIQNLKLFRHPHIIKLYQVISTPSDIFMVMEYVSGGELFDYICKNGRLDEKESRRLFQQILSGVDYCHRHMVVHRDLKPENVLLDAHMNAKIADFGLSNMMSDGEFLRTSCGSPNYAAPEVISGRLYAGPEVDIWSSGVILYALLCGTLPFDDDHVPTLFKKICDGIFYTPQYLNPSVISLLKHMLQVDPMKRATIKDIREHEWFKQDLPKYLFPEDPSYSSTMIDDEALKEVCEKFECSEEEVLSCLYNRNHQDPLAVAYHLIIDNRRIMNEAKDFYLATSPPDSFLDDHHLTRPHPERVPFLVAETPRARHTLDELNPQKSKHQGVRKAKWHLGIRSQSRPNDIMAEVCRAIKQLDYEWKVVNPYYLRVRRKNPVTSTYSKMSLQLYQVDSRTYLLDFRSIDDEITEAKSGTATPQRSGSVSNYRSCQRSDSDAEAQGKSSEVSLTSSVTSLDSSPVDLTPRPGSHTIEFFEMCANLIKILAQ
Chain of Ribosomal protein S6 kinase alpha-5 (O75582 whole entry, the tested form may be a part): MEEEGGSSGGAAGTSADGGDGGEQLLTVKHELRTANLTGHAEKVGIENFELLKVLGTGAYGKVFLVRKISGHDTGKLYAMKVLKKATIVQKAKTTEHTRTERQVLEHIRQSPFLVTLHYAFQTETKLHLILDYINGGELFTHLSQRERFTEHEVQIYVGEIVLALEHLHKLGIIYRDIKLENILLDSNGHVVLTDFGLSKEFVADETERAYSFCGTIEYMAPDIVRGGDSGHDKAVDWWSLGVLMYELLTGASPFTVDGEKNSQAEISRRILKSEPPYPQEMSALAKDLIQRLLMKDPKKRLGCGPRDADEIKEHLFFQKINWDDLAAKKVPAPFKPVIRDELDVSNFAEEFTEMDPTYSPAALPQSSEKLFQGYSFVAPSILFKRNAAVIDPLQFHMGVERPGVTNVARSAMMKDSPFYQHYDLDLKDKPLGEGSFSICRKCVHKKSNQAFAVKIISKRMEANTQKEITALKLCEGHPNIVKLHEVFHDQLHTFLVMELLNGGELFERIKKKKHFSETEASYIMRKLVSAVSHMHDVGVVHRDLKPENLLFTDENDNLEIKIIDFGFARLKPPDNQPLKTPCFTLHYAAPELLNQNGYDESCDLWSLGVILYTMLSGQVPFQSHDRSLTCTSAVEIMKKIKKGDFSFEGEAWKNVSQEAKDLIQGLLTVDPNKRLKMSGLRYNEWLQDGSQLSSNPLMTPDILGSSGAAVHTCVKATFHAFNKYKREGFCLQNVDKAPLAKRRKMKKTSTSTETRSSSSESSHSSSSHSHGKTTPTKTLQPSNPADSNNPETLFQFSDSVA
Chain of Calcium/calmodulin-dependent protein kinase type II subunit gamma (Q13555 whole entry, the tested form may be a part): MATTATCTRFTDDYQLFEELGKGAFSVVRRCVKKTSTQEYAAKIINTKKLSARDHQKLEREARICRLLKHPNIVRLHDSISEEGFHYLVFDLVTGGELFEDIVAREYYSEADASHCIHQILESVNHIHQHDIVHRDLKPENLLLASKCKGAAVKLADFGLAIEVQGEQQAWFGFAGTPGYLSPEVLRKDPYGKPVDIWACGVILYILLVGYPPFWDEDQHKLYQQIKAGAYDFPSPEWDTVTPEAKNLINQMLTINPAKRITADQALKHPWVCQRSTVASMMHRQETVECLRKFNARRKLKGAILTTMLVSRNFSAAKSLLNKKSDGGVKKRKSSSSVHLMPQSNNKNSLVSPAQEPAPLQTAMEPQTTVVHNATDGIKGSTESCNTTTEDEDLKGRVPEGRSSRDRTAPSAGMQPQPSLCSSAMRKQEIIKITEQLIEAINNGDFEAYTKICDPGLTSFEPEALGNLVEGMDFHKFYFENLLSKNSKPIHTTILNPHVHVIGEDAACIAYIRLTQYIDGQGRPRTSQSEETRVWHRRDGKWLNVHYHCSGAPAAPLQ
Chain of Tyrosine-protein kinase Fer (P16591 whole entry, looked up): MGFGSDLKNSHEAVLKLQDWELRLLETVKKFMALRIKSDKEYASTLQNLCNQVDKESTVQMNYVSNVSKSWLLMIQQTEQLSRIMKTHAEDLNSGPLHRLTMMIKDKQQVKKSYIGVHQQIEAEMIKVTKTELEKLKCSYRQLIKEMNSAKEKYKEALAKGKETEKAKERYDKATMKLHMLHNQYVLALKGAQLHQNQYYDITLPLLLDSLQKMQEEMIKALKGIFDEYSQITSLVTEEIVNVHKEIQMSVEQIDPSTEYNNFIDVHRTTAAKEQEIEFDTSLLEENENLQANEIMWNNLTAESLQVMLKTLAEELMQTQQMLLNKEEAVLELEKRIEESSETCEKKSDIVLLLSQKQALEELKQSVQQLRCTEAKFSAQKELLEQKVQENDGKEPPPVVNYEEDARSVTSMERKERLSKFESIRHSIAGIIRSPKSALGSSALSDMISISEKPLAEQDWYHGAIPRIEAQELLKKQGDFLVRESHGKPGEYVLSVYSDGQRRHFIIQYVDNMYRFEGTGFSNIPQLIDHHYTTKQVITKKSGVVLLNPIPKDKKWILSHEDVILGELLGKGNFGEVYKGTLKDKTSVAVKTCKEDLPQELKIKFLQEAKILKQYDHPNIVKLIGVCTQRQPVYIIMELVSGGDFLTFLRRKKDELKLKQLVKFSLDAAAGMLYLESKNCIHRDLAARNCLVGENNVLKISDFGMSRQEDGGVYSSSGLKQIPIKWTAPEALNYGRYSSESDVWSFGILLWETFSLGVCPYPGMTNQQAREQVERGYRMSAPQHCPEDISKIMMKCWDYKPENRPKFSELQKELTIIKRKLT

CCOc1cc(N2CCC(O)CC2)ccc1Nc1ncc2c(n1)N(C)c1ccccc1C(=O)N2C
IC50 [1]: > 50 µM | IC50 [2]: > 50 µM | inhibition [3]: 26.2% | MRT [4]: 4.8 h | inhibition [5]: 4.5% | inhibition [6]: 14.8% | IC50 [7]: > 50 µM | inhibition [8]: 14.1% | inhibition [9]: -6.7%
